A word on the Inhibition: it is the share of the control response that was lost under treatment. Higher therefore signals a strong effect. Usually ED50 stands for the dose that gives a 50% effect, or the effect in half of the subjects. Read a high ED50 as a need for a large dose.

Experiment [1] deals with Rattus norvegicus. Put plainly: In vivo inhibition of formalin induced flinching after intra paw dosing of compound at 300 ug.
The subject of experiment [2] is Mus musculus. The experiment can be described thus: Effective dose that induced platform sedation after subcutaneous administration in mice. It is filed as functional. The following applies: sc. A digest of the protocol: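 Mice screened first for baseline latency to step fully off a slightly raised platform (11 × 8 × 3 cm); animals with baseline >15 s excluded. Drug or vehicle (20% aqueous creamaphor) given s.c. at back of neck; latency retested 20 min later, 30 s cut-off. % sedation = (test − baseline)/(30 s − baseline) × 100; ED50 from dose–response.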

As for `COc1cccc(C(CN2CCCC2)N(C)C(=O)Cc2ccc(C(F)(F)F)cc2)c1` (racemic), the Inhibition in experiment [1] came out at 99%. The molecule `CN(C(=O)Cc1ccc(C(F)(F)F)cc1)[C@H](CN1CCCC1)c1ccccc1` showed an Inhibition in experiment [1] of 92%. In experiment [2], this molecule came in with an ED50 of 0.13 mg/kg. In experiment [1], `CN(C(=O)Cc1ccc(C(F)(F)F)cc1)[C@H](CN1CCCC1)c1cccc(NS(N)(=O)=O)c1` had an Inhibition of 73%. Also, the ED50 in experiment [2] amounted to 13 mg/kg. The like results for `CN(C(=O)Cc1ccc(C(F)(F)F)cc1)[C@H](CN1CCCC1)c1cccc(NS(C)(=O)=O)c1` were, in that order, 77% and 89 mg/kg. `CN(C(=O)Cc1ccc(C(F)(F)F)cc1)[C@H](CN1CCCC1)c1cccc(NC(=O)CCC(=O)O)c1` showed an Inhibition in experiment [1] of 73%. Moreover, it took a dose of 47 mg/kg to reach the 50% effect level in experiment [2] (ED50).

In turn, `CN(C(=O)Cc1ccc(C(F)(F)F)cc1)C(CN1CCCC1)c1cccc(O)c1` (racemic) returned an Inhibition in experiment [1] of 99%. With `CN(C(=O)Cc1ccc(C(F)(F)F)cc1)C(CN1CCCC1)c1cccc(OCC(=O)OC(C)(C)C)c1` (racemic), in experiment [1], the Inhibition is on record as 84%. This molecule displayed a 50% effective dose (ED50) in experiment [2] of 140 mg/kg. On the same counts, the results for `CN(C(=O)Cc1ccc(C(F)(F)F)cc1)C(CN1CCCC1)c1cccc(OCC(=O)O)c1` (racemic) are 93% and more than 300 mg/kg. In turn, `CN(C(=O)Cc1ccc(Cl)c(Cl)c1)C(CN1CCCC1)c1cccc(OCC(=O)O)c1` (stereo not given) [ICI-204448] registered an ED50 in experiment [2] of 5.2 mg/kg.

For the origin of these results see ChEMBL document CHEMBL1144321, “Synthesis and evaluation of novel peripherally restricted kappa-opioid receptor agonists” (Bioorg Med Chem Lett, 2005).
